The values that follow come from ChEMBL document CHEMBL1955801, “Synthesis, biological evaluation and molecular investigation of fluorinated peroxisome proliferator-activated receptors α/γ dual agonists” (Bioorg Med Chem, 2012).

Structures are written as SMILES. Activity calls are given as the source filed them. The calls are words filed in the database; no cut-off is given here.

Assay [1] has as its target T1, Peroxisome proliferator-activated receptor alpha (Homo sapiens) (UniProt Q07869).
T1 sequence (whole entry): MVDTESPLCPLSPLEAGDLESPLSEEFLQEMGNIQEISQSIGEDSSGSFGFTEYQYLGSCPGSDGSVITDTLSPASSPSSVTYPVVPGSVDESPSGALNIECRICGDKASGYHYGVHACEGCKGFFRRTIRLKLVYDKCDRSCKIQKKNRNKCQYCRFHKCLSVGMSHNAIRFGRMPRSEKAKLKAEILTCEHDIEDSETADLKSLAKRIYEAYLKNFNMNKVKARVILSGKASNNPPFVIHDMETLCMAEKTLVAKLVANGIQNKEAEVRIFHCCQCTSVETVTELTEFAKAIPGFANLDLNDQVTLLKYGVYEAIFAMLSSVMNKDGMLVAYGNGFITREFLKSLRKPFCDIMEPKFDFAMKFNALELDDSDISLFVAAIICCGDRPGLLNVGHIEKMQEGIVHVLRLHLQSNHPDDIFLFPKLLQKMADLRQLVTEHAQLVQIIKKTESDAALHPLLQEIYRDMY
Kind of assay: Agonist activity at GAL4-tagged human PPARalpha ligand binding domain expressed in HepG2 cells assessed as transactivation after 20 hrs by beta-galactosidase reporter gene assay relative to Wy-14643. The assay is classed as cell-based. An outline of the steps:
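HepG2 cells were grown in MEM with 10% heat-inactivated FBS and penicillin/streptomycin at 37 °C in 5% CO2. They were seeded at 10^5 cells/well in triplicate and calcium-phosphate transfected 24 h later with GAL4-PPARα LBD (30 ng), pGAL5TKpGL3 luciferase reporter (100 ng) and pCMVβgal (250 ng). Ligands were applied for 20 h. Luciferase was read with β-galactosidase measured alongside. Wy-14,643 was the reference. Experiments were repeated at least twice.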

Assay [2] addresses T2, Peroxisome proliferator-activated receptor alpha (Homo sapiens, UniProt Q07869).
T2 sequence (Q07869 whole entry): T1 sequence (whole entry)
Nature of the assay: Agonist activity at GAL4-tagged human PPARalpha ligand binding domain expressed in HepG2 cells assessed as transactivation after 20 hrs by beta-galactosidase reporter gene assay. The assay is classed as cell-based. An outline of the steps:
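HepG2 cells were grown in MEM with 10% heat-inactivated FBS and penicillin/streptomycin at 37 °C in 5% CO2. They were seeded at 10^5 cells/well in triplicate and calcium-phosphate transfected 24 h later with GAL4-PPARα LBD (30 ng), pGAL5TKpGL3 luciferase reporter (100 ng) and pCMVβgal (250 ng). Ligands were applied for 20 h. Luciferase was read with β-galactosidase measured alongside. Experiments were repeated at least twice.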

The target in assay [3] is T3, Peroxisome proliferator-activated receptor gamma (Homo sapiens, UniProt P37231).
T3 sequence (P37231 whole entry): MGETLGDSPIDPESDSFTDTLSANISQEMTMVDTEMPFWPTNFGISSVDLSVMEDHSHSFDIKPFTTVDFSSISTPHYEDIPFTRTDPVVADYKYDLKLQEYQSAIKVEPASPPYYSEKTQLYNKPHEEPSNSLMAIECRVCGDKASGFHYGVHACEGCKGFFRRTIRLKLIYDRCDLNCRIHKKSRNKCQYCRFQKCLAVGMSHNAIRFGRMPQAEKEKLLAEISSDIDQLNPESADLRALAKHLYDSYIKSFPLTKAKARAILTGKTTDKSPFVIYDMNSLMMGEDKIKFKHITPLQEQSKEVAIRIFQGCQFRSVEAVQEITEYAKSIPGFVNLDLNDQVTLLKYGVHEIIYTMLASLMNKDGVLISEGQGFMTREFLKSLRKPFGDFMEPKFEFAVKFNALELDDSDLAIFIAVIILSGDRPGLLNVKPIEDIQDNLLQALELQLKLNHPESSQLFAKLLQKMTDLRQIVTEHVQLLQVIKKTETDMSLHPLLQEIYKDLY
Nature of the assay: Agonist activity at GAL4-tagged human PPARgamma ligand binding domain expressed in HepG2 cells assessed as transactivation after 20 hrs by beta-galactosidase reporter gene assay. The assay is classed as cell-based.

Assay [4] concerns the target T4, Peroxisome proliferator-activated receptor gamma (Homo sapiens) (UniProt P37231).
T4 sequence (whole entry): T3 sequence (P37231 whole entry)
Kind of assay: Agonist activity at GAL4-tagged human PPARgamma ligand binding domain expressed in HepG2 cells assessed as transactivation after 20 hrs by beta-galactosidase reporter gene assay relative to pioglitazone. The assay is classed as cell-based. An outline of the steps: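 HepG2 cells were cultured in MEM with 10% heat-inactivated FBS at 37 °C in 5% CO2 and seeded at 10^5 cells/well in triplicate. After 24 h they were calcium-phosphate transfected with GAL4-PPARγ LBD (30 ng), pGAL5TKpGL3 luciferase reporter (100 ng) and pCMVβgal (250 ng). Cells were treated with ligands for 20 h. Luciferase and β-galactosidase activities were measured in extracts. Pioglitazone was the reference. Experiments were run at least twice.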

Assay [5] has as its target T1, Peroxisome proliferator-activated receptor alpha (Homo sapiens). Conditions: HepG2, 5 to 10 uM.
The target of assay [6] is T2, Peroxisome proliferator-activated receptor alpha. Kind of assay: Agonist activity at GAL4-tagged human PPARalpha ligand binding domain expressed in HepG2 cells assessed as transactivation at 5 to 10 uM after 20 hrs by beta-galactosidase reporter gene assay. The assay is classed as cell-based.
Assay [7] deals with T4, Peroxisome proliferator-activated receptor gamma (Homo sapiens). Conditions: HepG2, 5 to 10 uM.
In assay [8] the target is T3, Peroxisome proliferator-activated receptor gamma. Kind of assay: Agonist activity at GAL4-tagged human PPARgamma ligand binding domain expressed in HepG2 cells assessed as transactivation at 5 to 10 uM after 20 hrs by beta-galactosidase reporter gene assay. The assay is classed as cell-based.

Turning to `O=C(O)C(Cc1ccccc1)Oc1ccc(Cl)c(C(F)(F)F)c1` (stereo not given), the Emax in assay [1] stood at 59%; in assay [4] it was 21%. The figures for the half-maximal effective concentration (EC50) in assay [2] and in assay [3] were 2.5 µM and 5.8 µM, respectively.
On the same counts, the results for `O=C(O)[C@H](Cc1ccc(Cl)cc1)Oc1ccc(Cl)cc1F` are 76%, 70%, 1 µM and 0.5 µM.
On to `O=C(O)C(Cc1ccccc1F)Oc1ccc(Cl)cc1` (racemic), for which the figures for the Emax in assay [1] and in assay [4] were 66% and 59%, respectively. Further, the EC50 in assay [2] was found to be 6.6 µM; in assay [3], 4.9 µM.
With `O=C(O)C(Cc1ccccc1)Oc1ccc(Cl)c(F)c1` (stereo not given), the Emax in assay [1] was 51%; in assay [4], 40%. Moreover, the EC50 in assay [2] was determined as 6.5 µM; in assay [3], 14.1 µM.
For the compound `O=C(O)C(Cc1ccccc1)Oc1cccc(F)c1` (racemic), the figures for the Emax in assay [1] and in assay [4] were 57% and 33%, respectively. Also, the EC50 in assay [2] was determined as 21 µM; in assay [3] it was 41 µM.
The like results for `O=C(O)C(Cc1ccc(F)cc1)Oc1ccc(Cl)cc1` (racemic) were, in that order, 66%, 57%, 5.4 µM and 5.2 µM.
On to `O=C(O)[C@H](Cc1ccccc1)Oc1ccc(F)cc1`, for which the values for the Emax in assay [1] and in assay [4] were 55% and 58%, respectively. Besides, the results for the 50% effective concentration (EC50) in assay [2] and in assay [3] were 24.8 µM and 35.2 µM, respectively.
The like results for `O=C(O)C(Cc1ccccc1)Oc1ccccc1F` (racemic) were, in that order, 36%, 26%, 22.3 µM and 19 µM.
On the same counts, the results for `O=C(O)C(Oc1ccc(Cl)cc1F)c1ccccc1` (stereo not given) are 88%, 11%, 19 µM and 32 µM.
For `O=C(O)C(Oc1cccc(C(F)(F)F)c1)c1ccc(Cl)cc1` (stereo not given), the Emax entry in assay [5] was “inactive”. Further, the concentration for a half-maximal effect (EC50) result in assay [6] was “Not Active”; in assay [3], 10 µM. In assay [4], the Emax is 13%.
Take `O=C(O)C(Cc1ccccc1)Oc1ccccc1C(F)(F)F` (racemic): the EC50 result in assay [6] is “Not Active”; in assay [3], 30 µM. Also, in assay [4], the Emax amounted to 13%.
Take `Cc1cccc(Nc2cc(Cl)nc(SCC(=O)O)n2)c1C` [PIRINIXIC ACID]: the Emax result in assay [7] was “inactive”. Besides, the EC50 result in assay [8] is “Not Active”.
Turning to `O=C(O)C(Cc1cccc(F)c1)Oc1ccc(Cl)cc1F` (racemic), the Emax was 101% in assay [1] and 83% in assay [4]. The half-maximal effective concentration (EC50) in assay [2] was 4.5 µM; in assay [3] it was 2.4 µM.
The like results for `O=C(O)[C@H](Cc1ccccc1)Oc1ccc(Cl)cc1` were, in that order, 90%, 77%, 4.9 µM and 9.6 µM.
As to `O=C(O)C(Cc1ccc(Cl)cc1)Oc1ccc(Cl)cc1F` (racemic), the figures for the Emax in assay [1] and in assay [4] were 76% and 69%, respectively. Further, the values for the EC50 in assay [2] and in assay [3] were 1.4 µM and 0.9 µM, respectively.
Consider `O=C(O)[C@H](Cc1ccccc1)Oc1ccc(Cl)cc1F`, for which the Emax is 101% in assay [1] and 84% in assay [4]. Also, the 50% effective concentration (EC50) in assay [2] is 2.2 µM; in assay [3], 2.5 µM.
The like results for `O=C(O)C(Oc1ccc(Cl)cc1F)c1ccc(Cl)cc1` (stereo not given) were, in that order, 38%, 24%, 10.3 µM and 16.4 µM.
Consider `CCc1ccc(CCOc2ccc(CC3SC(=O)NC3=O)cc2)nc1` (stereo not given) [PIOGLITAZONE], for which, in assay [5], the Emax result was “inactive”. Moreover, in assay [6], the half-maximal effective concentration (EC50) result is recorded as “Not Active”.
For the compound `O=C(O)[C@H](Cc1ccccc1)Oc1cccc(C(F)(F)F)c1`, the Emax in assay [1] was 71%; in assay [4], 44%. Besides, the EC50 in assay [2] is 9.8 µM; in assay [3], 15.9 µM.
`O=C(O)C(Cc1cccc(F)c1)Oc1ccccc1C(F)(F)F` (racemic): the EC50 result in assay [6] was “Not Active”; in assay [3], 11.6 µM. The Emax in assay [4] came out at 20%.
Regarding `O=C(O)[C@H](Cc1ccccc1)Oc1ccc(C(F)(F)F)cc1`, the Emax was 81% in assay [1] and 59% in assay [4].
In the case of `O=C(O)C(Cc1cccc(F)c1)Oc1ccc(Cl)cc1` (racemic), the Emax in assay [1] was determined as 65%; in assay [4], 52%. Moreover, the EC50 in assay [2] came out at 5.1 µM; in assay [3], 3.5 µM.
